Data as given in publication PMC5704914 (Biochemistry, 2017).
“Also recorded” adds a separate entry of the source.

Legend:
[1] = tested on: L-type Ca^2+ channels at the surface of hippocampal pyramidal neurons; conditions: chelating intracellular Ca^2+, ref [27]; cited from earlier work
L-type channel = conditions: ref [71], [72]; cited from earlier work
apoCaM = apoCaM (Homo sapiens, UniProt P0DP23); assay: Fluorescence polarization, binding of IQ domain-derived peptides to apoCaM; conditions: FP assay, relative to WT peptide
Summary of the method: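 Wild-type or mutant α11.2 IQ peptides (AAs 1644-1668), N-terminally fluorescein-labelled, at 1 μM final, were mixed with twofold serial dilutions of untagged purified apoCaM starting from 100 μM. Polarization was read after ≥45 min (ex 485/20, em 528/20) and normalized to fractional binding. Kd came from fitting Y = B*X/(Kd + X); error bars are SD.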

CaV1.2 = assay: Whole-cell Ba2+ current recording in HEK293T/17 cells; assay type: cell-based, rat α11.2, rat β2a, rabbit α2δ1; conditions: for Erev (equilibrium/reversal potential) / Gmax (maximum conductance) / V1/2 (half-activation voltage): Boltzmann IV fit; for Erev (equilibrium/reversal potential) / Gmax (maximum conductance) / V1/2 (half-activation voltage) / current density relative to WT: N=6–7; for V1/2 (half-activation voltage): *** p<0.001 vs WT; for current density relative to WT: at 20 mV, ANOVA, Tukey and Bonferroni; for shift of V1/2 relative to WT: shift towards more depolarized levels
Summary of the method: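 HEK293T/17 cells on poly-L-lysine coverslips were transfected 1:1:1 with β2a, α2δ1 and HA/CFP-tagged WT or mutant α11.2 (Lipofectamine 2000). Whole-cell Ba2+ currents were taken 48–72 h later from CFP-positive cells, held at −70 mV and stepped from −40 to +80 mV in 10 mV increments, with P/4 leak subtraction. Currents were capacitance-normalized, I–V curves Boltzmann-fitted, and data given as mean ± S.E.M. (ANOVA, Tukey/Bonferroni). Cells came from ≥3 independent transfections.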

[2] = tested on: surface expression of CaV1.2 (α11.2) in HEK293T/17 cells; assay: Cell surface biotinylation of HA-tagged α11.2 in HEK293T/17 cells; assay type: cell-based, rat; conditions: NeutrAvidin pull-down, immunoblot, normalized to WT; N=7–13
Summary of the method: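 HEK293T/17 cells co-transfected 1:1:1 (calcium phosphate) with α2δ1, β2a and WT or mutant CFP-HA-α11.2; medium changed at 7 h, Accutase-detached at 22 h, >95% trypan-blue-negative. 6×10^6 cells surface-labelled with 0.4 mg/mL sulfo-NHS-LC-biotin, 30 min on ice, pH 7.8; glycine-quenched, RIPA-lysed. 250 μg lysate on NeutrAvidin beads, 2 h, 4°C. Immunoblot for HA, loop II/III, GAPDH and α-tubulin; ECL exposures kept linear.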

[3] = tested on: surface expression of CaV1.2 (α11.2) in HEK293T/17 cells; assay: Flow cytometry of surface anti-HA staining of α11.2 in HEK293T/17 cells; assay type: cell-based, rat; conditions: N=5–7; for reduction in surface labeling of HA-epitope: relative to WT channel labeling
Summary of the method: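 HEK293T/17 cells were co-transfected 1:1:1 with α2δ1, β2a and CFP-HA-α11.2 (HA in the domain II S5-H5 extracellular loop) by calcium phosphate, with medium changed at 7 h. At 22 h, Accutase-detached, trypan-blue-counted live cells (6×10^6) were stained on ice for 1 h in the dark ± 2.5 μg/mL Alexa 647 anti-HA, then given 1 μg/mL PI. 50,000 PI-negative singlets were collected; HA-positive percentage of CFP-positive cells was normalized to WT.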

Compound	prevalence of L-type Ca2+ channels at the surface [1]	behavioral effect (L-type channel)	effect of mutation on apoCaM binding (apoCaM)	Erev (equilibrium/reversal potential) (CaV1.2)	Gmax (maximum conductance) (CaV1.2)	V1/2 (half-activation voltage) (CaV1.2)	current density relative to WT (CaV1.2)	surface expression by biotinylation relative to WT [2]	reduction in surface labeling of HA-epitope [3]	shift of V1/2 relative to WT (CaV1.2)	percentage of anti-HA and CFP co-positive events relative to WT ([3]; PI-negative, CFP-positive cells, normalized to WT)
O=C(O)CN(CC(=O)O)c1ccccc1OCCOc1ccccc1N(CC(=O)O)CC(=O)O [BAPTA]	increased the prevalence of L-type Ca^2+ channels at the surface										
COC(=O)C1=C(C)NC(C)=C([N+](=O)[O-])C1c1ccccc1C(F)(F)F (stereo not drawn) [BayK8644]		depressant-like behavior									
F1648A: fluorescein-labeled α11.2 IQ domain peptide (AAs 1644-1668), F1648A mutant			did not affect apoCaM binding	73.5 ± 1.7 mV	0.26 ± 0.02	3.0 ± 1.5 mV	did not show a significant reduction	did not exhibit statistically significant differences			
I1654A: fluorescein-labeled α11.2 IQ domain peptide (AAs 1644-1668), I1654A mutant			affected apoCaM binding; also recorded: reduced binding affinity to apoCaM	75.7 ± 1.7 mV	0.15 ± 0.01	11.2 ± 1.5*** mV	significantly reduced current density	significant decreases in surface expression	~ 35%	quite pronounced and significant	
K1647A: fluorescein-labeled α11.2 IQ domain peptide (AAs 1644-1668), K1647A mutant				69.2 ± 1.3 mV	0.09 ± 0.01	1.1 ± 1.4 mV	significantly reduced current density	significant decreases in surface expression	~ 35%	did not reach statistical significance	
Q1655A: fluorescein-labeled α11.2 IQ domain peptide (AAs 1644-1668), Q1655A mutant			did not affect apoCaM binding	67.2 ± 2.7 mV	0.25 ± 0.02	−2.6 ± 1.6 mV	did not show a significant reduction	did not exhibit statistically significant differences			not observed
Y1649A: fluorescein-labeled α11.2 IQ domain peptide (AAs 1644-1668), Y1649A mutant				66.5 ± 2.9 mV	0.08 ± 0.01		significantly reduced current density	significant decreases in surface expression	~ 35%	quite pronounced and significant	
